Each block holds one molecule with its values, some of them ahead of it. Square brackets hold non-standard residues; d marks the D form. Ends that are not written are not given here. * marks the point of attachment. Biotin = O=C1N[C@H]2[C@H](CS[C@H]2CCCCC(=O)*)N1; pS = N[C@@H](COP(=O)(O)O)C(=O)O
Assays:
[1] = target: biotinylated STARD3 FFAT peptide (residues 200-216), pS209 + pS213 (human); test: SPR
[2] = target: biotinylated STARD3 FFAT peptide (residues 200-216), pS209 (human); test: SPR
[3] = target: T1, recombinant MSP domain of VAP-A (8-212), C-terminal His6 (human, UniProt Q9P0L0 8-212); test: crystal structure
T1 sequence (looked up): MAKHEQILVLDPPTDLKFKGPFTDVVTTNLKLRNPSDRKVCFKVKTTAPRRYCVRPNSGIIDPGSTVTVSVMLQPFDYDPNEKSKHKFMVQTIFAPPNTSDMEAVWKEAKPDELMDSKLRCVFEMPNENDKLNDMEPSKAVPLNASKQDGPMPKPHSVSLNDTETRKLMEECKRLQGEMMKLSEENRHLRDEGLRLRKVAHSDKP

[4] = target: T2, recombinant MSP domain of MOSPD2 (315-445) (human, UniProt Q8NHP6 315-445); test: crystal structure
T2 sequence (looked up): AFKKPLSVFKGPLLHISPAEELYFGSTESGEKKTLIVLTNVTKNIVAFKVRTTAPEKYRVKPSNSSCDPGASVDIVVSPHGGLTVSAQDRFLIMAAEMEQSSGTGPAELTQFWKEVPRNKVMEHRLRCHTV

[5] = target: recombinant MSP domain of VAP-B K43L (human, UniProt O95292 1-210, K43L); test: pull-down
recombinant MSP domain of VAP-B K43L, sequence (O95292 1-210 K43L): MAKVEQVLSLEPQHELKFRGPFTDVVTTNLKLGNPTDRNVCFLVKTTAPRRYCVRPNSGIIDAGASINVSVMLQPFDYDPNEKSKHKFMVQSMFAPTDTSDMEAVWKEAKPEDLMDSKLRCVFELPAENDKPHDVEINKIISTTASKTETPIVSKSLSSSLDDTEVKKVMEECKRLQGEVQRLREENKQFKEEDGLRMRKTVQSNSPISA

[6] = target: T1, recombinant MSP domain of VAP-A …; test: pull-down
[7] = target: T3, recombinant MSP domain of MOSPD2 (282-490), C-terminal His6 (human, UniProt Q8NHP6 282-490); test: pull-down
T3 sequence (looked up): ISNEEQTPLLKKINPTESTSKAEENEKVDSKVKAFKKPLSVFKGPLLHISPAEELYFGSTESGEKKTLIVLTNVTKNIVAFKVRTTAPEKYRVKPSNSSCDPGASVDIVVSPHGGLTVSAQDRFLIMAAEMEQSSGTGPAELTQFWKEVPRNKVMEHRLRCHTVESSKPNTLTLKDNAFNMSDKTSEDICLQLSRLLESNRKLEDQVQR

[8] = target: T4, recombinant MSP domain of VAP-A K50L (human, UniProt Q9P0L0 8-212, K50L); test: pull-down
T4 sequence (looked up): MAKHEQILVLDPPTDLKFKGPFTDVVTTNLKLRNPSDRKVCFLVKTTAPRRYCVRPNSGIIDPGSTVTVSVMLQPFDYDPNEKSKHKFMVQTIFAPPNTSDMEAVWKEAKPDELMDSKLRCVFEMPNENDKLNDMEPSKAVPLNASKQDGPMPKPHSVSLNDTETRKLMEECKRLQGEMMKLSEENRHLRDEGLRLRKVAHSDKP

[9] = target: T5, recombinant MSP domain of MOSPD2 K363L (human, UniProt Q8NHP6 282-490, K363L); test: pull-down
T5 sequence (looked up): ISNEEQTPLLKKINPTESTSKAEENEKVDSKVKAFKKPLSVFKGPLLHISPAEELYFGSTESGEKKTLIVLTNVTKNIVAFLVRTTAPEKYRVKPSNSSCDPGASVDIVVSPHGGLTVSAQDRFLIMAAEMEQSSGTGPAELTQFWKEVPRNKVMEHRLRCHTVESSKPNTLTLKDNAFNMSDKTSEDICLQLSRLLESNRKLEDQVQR

[10] = target: recombinant MSP domain of VAP-B (1-210), C-terminal His6 (human, UniProt O95292 1-210); test: pull-down
recombinant MSP domain of VAP-B (1-210), C-terminal His6, sequence (O95292 1-210): as the sequence (O95292 1-210 K43L) above, with L43K counted along it

[11] = DHE transport assay between liposomes; type: biochemical; details: per cSTD3; absence of functional VAP; 37°C; n = 4
Method in brief: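 LA liposomes (DOPC, 3 mol% MPB-PE; 62.5 µM total lipids final) were preincubated 5 min with 475 nM cSTD3 or pS209 cSTD3 in TN3 buffer (50 mM Tris-HCl pH 8, 75 mM NaCl) at 37°C with stirring. Read-out was DNS-PE emission at 525 nm with excitation at 310 nm. Transport was expressed as mol% DHE = 10×(F−F0)/(Fmax−F0), with F0 set by 10 mM methyl-β-cyclodextrin.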

- Kd [1]: 0.35 µM
- Kd [2]: 1.1 µM
Molecule: recombinant MSP domain of MOSPD2 (282-490), C-terminal His6 (from UniProt Q8NHP6 282-490) (domain or fragment)

- Kd [2]: 5.6 µM
Molecule: recombinant MSP domain of VAP-A (8-212), C-terminal His6 (from UniProt Q9P0L0 8-212) (domain or fragment)

- Kd [2]: 7.1 µM
Molecule: recombinant MSP domain of VAP-B (1-210), C-terminal His6 (from UniProt O95292 1-210) (domain or fragment)

- binding result [3]: binds
Molecule: GAL[pS]EGQFY[pS]PPE[pS]FAG [phosphorylated FFAT peptide of STARD3 used for crystallisation with VAP-A (GALpSEGQFYpSPPEpSFAG)]

- binding result [4]: binds
Molecule: CLFSGAL[pS]EGQFY[pS]PPE[pS]FAG

- binding result [5]: binds
- binding result [6]: binds
- binding result [7]: binds
- binding result [8]: binds
- binding result [9]: binds
- binding result [10]: binds
Molecule: Biotin-GAMRSILSEDEFYDALSDSES [biotinylated ORP1 FFAT peptide (residues 469-485)]

B1: cSTD3 (protein)
chain: CLFSGALSEGQFYSPPESFAGSDNESDEEVAGKKSFSAQEREYIRQGKEATAVVDQILAQEENWKFEKNNEYGDTVYTIEVPFHGKTFILKTFLPCPAELVYQEVILQPERMVLWNKTVTACQILQRVEDNTLISYDVSAGAAGGVVSPRDFVNVRRIERRRDRYLSSGIATSHSAKPPTHKYVRGENGPGGFIVLKSASNPRVCTFVWILNTDLKGRLPRYLIHQSLAATMFEFAFHLRQRISELGARA
modifications: left off: GST, N-terminal, cleaved
- Initial DHE transport rate [11]: 10.45 DHE molecules/min

- binding result [9]: binds
Molecule: Biotin-GAMRGALSEGQFY[pS]PPE[pS]FAG [biotinylated STARD3 FFAT peptide (residues 200-216), pS209 + pS213]
